PMC6383364 (ACS chemical biology, 2019)

What was measured:
[1] = format: in vivo; details: rat; for CSF AUC0–7 / CSF Cmax / Brain AUC0–7 / Brain Cmax: after BIA 10–2474 (1) 10 mg/kg p.o.; for Plasma AUC0–7: after BIA 10–2474 (1) 10 mg/kg p.o. in 0.5% methylcellulose; for Brain AUC0–7 / Brain Cmax: not corrected for binding to tissues
Summary of the method: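 Rats were dosed orally at 10 mg/kg in 0.5% methylcellulose. The parent compound and its metabolites were quantified in plasma, brain and CSF. Cmax and AUC0–7 were derived for each analyte.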

ALDHs = experiment: ABPP reactivity with ALDHs in human cells; format: cell-based; details: N-methyl compounds
ALDH2 [2] = biological target: T1, ALDH2 (Homo sapiens, UniProt P05091); experiment: Quantitative MS-based CC-ABPP and Western blot in CCF-STTG1 cells: ALDH2; format: cell-based; details: pre-treatment 10 µM, 1 h, then corresponding probe 7 or 8
T1 sequence (P05091 18-517): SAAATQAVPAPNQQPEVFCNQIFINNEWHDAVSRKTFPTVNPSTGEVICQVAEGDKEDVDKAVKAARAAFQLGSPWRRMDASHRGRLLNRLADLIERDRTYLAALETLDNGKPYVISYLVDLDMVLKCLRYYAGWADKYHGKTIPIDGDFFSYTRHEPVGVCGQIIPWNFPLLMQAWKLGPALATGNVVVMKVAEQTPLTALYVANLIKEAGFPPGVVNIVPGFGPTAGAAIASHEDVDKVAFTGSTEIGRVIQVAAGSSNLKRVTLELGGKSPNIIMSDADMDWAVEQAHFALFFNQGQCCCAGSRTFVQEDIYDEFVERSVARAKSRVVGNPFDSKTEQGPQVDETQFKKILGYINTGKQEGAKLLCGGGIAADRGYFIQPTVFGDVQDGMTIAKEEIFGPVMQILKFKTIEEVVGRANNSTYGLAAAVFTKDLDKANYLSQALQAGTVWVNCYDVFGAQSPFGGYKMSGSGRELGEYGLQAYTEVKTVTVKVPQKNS
Summary of the method: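 CCF-STTG1 cells were grown in isotopically heavy or light amino-acid media. Cells received DMSO (heavy) or test compound (light; 10 μM, 1 h), followed by the corresponding clickable probe (1 μM, 1 h). Heavy/light protein ratios were averaged from quantified peptides across two independent biological replicates. Streptavidin-enriched fractions, with or without parent pretreatment, were immunoblotted with anti-ALDH2.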

ALDH2 [3] = biological target: T1, ALDH2; experiment: isoTOP-ABPP cysteine reactivity in SW620 cells: ALDH2; format: cell-based; details: 10 µM, 1 h
Summary of the method: (§1)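 SW620 cells were treated with test compound (10 μM, 1 h; light) or DMSO (heavy). Cysteine reactivity was then profiled globally by isoTOP-ABPP using an alkynylated iodoacetamide probe (IA-alkyne). Heavy/light ratios for quantified cysteines were averaged across four independent biological replicates.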

ALDH9A1 = ALDH9A1 (Homo sapiens, UniProt P49189); experiment: isoTOP-ABPP cysteine reactivity in SW620 cells: ALDH9A1; format: cell-based; details: 10 µM, 1 h
Sequence of ALDH9A1 (P49189 whole entry): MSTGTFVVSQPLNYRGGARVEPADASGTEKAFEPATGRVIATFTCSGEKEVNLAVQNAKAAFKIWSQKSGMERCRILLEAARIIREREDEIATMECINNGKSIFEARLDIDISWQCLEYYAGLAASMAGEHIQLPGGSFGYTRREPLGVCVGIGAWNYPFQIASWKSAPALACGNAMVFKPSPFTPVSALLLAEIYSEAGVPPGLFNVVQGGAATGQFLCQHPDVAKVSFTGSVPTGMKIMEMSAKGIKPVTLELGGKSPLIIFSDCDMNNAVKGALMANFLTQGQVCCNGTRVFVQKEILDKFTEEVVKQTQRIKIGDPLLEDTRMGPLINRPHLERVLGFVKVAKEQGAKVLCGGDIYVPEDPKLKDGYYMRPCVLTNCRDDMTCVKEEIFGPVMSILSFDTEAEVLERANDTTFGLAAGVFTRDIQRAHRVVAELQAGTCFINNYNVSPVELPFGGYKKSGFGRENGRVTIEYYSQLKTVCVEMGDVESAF
Summary of the method: as §1

ALDH5A1 = biological target: T2, ALDH5A1 (Homo sapiens, UniProt P51649); experiment: isoTOP-ABPP cysteine reactivity in SW620 cells: ALDH5A1; format: cell-based; details: 10 µM, 1 h, Table S2
T2 sequence (P51649 48-535): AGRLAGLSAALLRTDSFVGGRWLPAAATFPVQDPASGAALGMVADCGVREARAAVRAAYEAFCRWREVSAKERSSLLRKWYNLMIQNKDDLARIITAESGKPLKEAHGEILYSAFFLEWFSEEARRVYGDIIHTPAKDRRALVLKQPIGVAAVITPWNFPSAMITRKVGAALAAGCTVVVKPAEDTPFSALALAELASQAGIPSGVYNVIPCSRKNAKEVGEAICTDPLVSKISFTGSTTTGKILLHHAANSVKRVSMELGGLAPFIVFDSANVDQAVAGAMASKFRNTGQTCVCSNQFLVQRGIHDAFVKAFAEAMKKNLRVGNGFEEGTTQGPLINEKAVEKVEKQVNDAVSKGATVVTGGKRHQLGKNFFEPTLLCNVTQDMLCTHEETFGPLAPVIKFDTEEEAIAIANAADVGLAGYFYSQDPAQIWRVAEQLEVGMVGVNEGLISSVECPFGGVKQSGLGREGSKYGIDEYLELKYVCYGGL
Summary of the method: as §1

~50–55 kDa protein = experiment: Gel-based CC-ABPP in CCF-STTG1 human astrocytoma cells; format: cell-based; details: pre-treatment 10 µM, 1 h, then probes 7 and 8
Summary of the method: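 CCF-STTG1 human astrocytoma cells were pretreated in situ with DMSO or the parent test compound (10 μM, 1 h), then given the matching alkyne probe (1 μM, 1 h). Probe-labelled proteins were conjugated by CuAAC to a rhodamine-azide reporter, resolved by SDS-PAGE and detected by in-gel fluorescence scanning.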

ALDH2 [4] = biological target: T1, ALDH2; experiment: LC-MS characterisation of the adduct with ALDH2 from treated HEK293T cells; format: cell-based; details: HEK293T cells expressing FLAG-tagged WT-ALDH2, 10 µM, 1 h; LC-MS-based proteomics

CSF AUC0–7 [1] [ng·h/mL] | CSF Cmax [1] [ng/mL] | Plasma AUC0–7 [1] [ng·h/mL] | Brain AUC0–7 [1] [ng·h/mL] | Brain Cmax [1] [ng/mL] | Blockade of probe enrichment of ALDH2 (Western blotting) (ALDH2 [2]) | IA-alkyne reactivity of C319 of ALDH2 (ALDH2 [3]) | IA-alkyne reactivity of other cysteine (C386) of ALDH2 (ALDH2 [3]) | IA-alkyne reactivity of C288 of ALDH9A1 (ALDH9A1) | IA-alkyne reactivity of C340 of ALDH5A1 (ALDH5A1) | Adduct with C319 on ALDH2 (ALDH2 [4]) | Compound | Reaction with ALDHs (ALDHs) | Blockade of probe labelling of ~50–55 kDa protein (~50–55 kDa protein)
4000 | 1300 | 13800 | 2480 | 939 | – | – | – | – | – | – | CN(C(=O)n1cnc(-c2ccc[n+]([O-])c2)c1)C1CCCCC1 [BIA 10–2474 (1)] | fail to react | –
113 | 36.2 | 306 | 185 | 252 | – | – | – | – | – | – | CN(C(=O)n1cnc(-c2cccnc2)c1)C1CCCCC1 [compound 2] | – | –
15.6 | 5.03 | 323 | 11.8 | 4.57 | blockade | blocked | unperturbed | blocked | unchanged | S-thiocarbamate adduct | O=C(NC1CCCCC1)n1cnc(-c2ccc[n+]([O-])c2)c1 [compound 3] | – | blocked
